Results: ChEMBL document CHEMBL3797186, “Single Residue Substitutions That Confer Voltage-Gated Sodium Ion Channel Subtype Selectivity in the NaV1.7 Inhibitory Peptide GpTx-1” (J Med Chem, 2016)
Positions of bridges follow the written chain, without caps; N, C: chain ends. Residues, ends and D or L forms follow the SMILES beside them.

What was measured:
[1] = target: Sodium channel protein type 5 subunit alpha (Homo sapiens, UniProt Q14524); assay: Inhibition of human Nav1.5 expressed in HEK293 cells assessed as inward peak current by ion-works quattro patch clamp electrophysiology method; type: cell-based
Outline: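 Stable HEK293 line expressing human NaV1.5, recorded by population patch clamp on the IonWorks Quattro.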

[2] = target: Sodium channel protein type 9 subunit alpha (Homo sapiens, UniProt Q15858); assay: Inhibition of human Nav1.7 expressed in HEK293 cells assessed as inward peak current by ion-works quattro patch clamp electrophysiology method; type: cell-based
Sequence of Sodium channel protein type 9 subunit alpha (Q15858 whole entry): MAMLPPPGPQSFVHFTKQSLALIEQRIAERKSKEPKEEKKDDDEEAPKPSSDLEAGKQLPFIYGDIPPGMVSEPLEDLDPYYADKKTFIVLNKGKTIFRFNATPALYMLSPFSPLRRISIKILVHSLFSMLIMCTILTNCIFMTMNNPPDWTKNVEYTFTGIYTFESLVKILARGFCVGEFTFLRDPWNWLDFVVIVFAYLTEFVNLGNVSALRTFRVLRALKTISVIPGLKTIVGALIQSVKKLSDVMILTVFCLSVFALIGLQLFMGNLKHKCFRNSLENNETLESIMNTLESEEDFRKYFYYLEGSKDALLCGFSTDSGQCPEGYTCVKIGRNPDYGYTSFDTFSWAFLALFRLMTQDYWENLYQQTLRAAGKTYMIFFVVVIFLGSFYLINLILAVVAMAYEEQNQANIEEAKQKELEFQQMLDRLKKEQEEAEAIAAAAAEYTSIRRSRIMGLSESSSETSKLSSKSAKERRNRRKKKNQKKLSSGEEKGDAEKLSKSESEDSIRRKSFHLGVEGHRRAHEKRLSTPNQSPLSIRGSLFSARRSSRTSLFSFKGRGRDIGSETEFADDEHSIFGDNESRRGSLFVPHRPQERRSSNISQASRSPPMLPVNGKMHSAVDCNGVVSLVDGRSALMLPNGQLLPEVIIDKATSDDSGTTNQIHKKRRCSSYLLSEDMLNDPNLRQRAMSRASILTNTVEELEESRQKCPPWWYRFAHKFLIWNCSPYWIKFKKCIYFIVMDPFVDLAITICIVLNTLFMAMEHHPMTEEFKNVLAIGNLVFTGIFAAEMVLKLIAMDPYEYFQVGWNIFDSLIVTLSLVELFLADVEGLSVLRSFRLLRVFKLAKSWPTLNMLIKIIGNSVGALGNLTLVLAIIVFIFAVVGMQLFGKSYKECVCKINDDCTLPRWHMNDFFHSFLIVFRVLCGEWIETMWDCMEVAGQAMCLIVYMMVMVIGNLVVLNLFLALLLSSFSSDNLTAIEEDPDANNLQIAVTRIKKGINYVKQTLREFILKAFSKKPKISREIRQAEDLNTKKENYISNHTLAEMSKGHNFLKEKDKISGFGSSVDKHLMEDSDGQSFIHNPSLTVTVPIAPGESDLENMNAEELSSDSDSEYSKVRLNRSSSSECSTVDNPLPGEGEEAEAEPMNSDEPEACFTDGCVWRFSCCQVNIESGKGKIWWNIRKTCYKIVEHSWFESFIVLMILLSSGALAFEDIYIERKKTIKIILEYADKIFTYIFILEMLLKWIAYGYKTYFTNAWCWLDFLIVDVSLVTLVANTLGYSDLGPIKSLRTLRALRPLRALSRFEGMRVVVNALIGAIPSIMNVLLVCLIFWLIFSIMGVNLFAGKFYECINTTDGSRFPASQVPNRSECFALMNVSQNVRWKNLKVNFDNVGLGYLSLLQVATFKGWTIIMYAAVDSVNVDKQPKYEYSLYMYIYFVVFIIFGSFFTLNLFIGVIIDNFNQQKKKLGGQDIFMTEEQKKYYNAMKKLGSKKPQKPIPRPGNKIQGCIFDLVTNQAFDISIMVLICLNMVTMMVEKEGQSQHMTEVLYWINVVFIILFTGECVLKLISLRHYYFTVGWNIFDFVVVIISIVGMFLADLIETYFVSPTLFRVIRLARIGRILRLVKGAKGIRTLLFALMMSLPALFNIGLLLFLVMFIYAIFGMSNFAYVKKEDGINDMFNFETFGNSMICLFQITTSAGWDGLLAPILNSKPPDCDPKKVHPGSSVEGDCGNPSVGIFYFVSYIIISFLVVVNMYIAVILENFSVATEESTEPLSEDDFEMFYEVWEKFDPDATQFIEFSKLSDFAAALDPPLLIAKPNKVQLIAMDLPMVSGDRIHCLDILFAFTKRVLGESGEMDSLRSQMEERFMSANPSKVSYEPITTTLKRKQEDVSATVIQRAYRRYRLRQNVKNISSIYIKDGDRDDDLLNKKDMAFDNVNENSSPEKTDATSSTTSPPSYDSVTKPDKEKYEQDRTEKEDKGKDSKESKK

Sequence of Sodium channel protein type 5 subunit alpha (Q14524 whole entry): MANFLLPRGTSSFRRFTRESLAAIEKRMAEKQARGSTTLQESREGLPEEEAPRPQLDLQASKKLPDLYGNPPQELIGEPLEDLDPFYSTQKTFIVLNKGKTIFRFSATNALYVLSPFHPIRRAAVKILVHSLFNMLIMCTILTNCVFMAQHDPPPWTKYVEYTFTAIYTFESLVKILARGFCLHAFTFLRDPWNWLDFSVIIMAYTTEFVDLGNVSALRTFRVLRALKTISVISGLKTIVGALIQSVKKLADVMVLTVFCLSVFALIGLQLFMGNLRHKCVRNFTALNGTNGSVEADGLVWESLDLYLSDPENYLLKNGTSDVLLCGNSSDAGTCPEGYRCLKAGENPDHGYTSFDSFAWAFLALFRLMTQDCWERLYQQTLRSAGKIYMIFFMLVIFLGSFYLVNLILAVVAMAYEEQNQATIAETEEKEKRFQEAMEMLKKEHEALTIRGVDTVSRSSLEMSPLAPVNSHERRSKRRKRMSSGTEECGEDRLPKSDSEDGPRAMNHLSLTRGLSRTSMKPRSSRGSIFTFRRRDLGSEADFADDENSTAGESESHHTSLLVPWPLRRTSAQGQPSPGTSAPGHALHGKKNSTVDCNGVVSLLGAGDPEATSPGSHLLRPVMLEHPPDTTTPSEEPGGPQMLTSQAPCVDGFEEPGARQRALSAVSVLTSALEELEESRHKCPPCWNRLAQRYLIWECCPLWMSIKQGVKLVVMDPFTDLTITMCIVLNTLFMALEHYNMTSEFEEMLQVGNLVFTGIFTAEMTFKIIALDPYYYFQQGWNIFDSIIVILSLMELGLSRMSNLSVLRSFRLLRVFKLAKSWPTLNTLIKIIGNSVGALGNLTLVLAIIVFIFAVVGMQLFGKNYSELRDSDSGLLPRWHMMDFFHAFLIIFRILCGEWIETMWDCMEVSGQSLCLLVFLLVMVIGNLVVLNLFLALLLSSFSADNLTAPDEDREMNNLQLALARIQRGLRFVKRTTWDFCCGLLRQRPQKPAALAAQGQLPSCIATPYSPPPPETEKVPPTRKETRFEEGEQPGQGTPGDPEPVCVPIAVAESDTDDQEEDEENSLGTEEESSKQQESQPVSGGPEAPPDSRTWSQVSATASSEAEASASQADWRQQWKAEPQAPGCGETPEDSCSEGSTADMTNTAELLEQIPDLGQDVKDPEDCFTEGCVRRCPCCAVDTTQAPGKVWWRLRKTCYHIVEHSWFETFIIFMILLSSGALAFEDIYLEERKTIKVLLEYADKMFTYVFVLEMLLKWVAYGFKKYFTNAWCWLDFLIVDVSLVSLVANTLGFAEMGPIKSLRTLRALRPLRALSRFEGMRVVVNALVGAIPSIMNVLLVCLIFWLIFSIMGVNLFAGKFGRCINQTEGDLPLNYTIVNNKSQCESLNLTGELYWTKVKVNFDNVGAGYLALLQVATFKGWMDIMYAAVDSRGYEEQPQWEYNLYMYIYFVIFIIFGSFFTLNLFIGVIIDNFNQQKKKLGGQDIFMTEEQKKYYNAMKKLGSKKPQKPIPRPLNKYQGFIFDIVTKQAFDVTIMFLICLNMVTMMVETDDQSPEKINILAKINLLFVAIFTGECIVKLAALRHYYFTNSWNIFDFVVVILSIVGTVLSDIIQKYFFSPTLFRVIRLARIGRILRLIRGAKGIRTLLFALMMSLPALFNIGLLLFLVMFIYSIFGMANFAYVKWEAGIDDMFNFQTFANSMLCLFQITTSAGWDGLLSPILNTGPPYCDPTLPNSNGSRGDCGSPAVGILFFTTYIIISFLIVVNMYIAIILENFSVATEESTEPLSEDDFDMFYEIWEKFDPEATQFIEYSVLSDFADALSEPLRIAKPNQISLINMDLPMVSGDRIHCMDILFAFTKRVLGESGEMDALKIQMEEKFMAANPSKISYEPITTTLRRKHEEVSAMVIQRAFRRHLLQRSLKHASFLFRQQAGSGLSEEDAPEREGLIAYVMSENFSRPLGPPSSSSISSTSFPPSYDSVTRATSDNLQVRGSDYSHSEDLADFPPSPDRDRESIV

| SMILES | IC50 [1] | IC50 [2] |
| --- | --- | --- |
| CC[C@H](C)[C@@H]1NC(=O)[C@@H]2CSSC[C@@H]3NC(=O)[C@H](C(C)C)NC(=O)[C@H](CC(C)C)NC(=O)[C@H](CC(N)=O)NC(=O)[C@@H]4CCCN4C(=O)[C@H](CCCNC(=N)N)NC(=O)[C@H](CSSC[C@H](NC(=O)[C@@H](N)CC(=O)O)C(=O)N[C@@H](CC(C)C)C(=O)NCC(=O)N[C@@H](Cc4ccccc4)C(=O)N[C@@H](CCSC)C(=O)N[C@@H](CCCNC(=N)N)C(=O)N[C@@H](CCCCN)C(=O)N2)NC(=O)[C@H](CSSC[C@@H](C(=O)N[C@@H](Cc2c[nH]c4ccccc24)C(=O)N[C@@H](Cc2ccc(O)cc2)C(=O)N[C@H](C(=O)N[C@@H](Cc2ccccc2)C(N)=O)C(C)C)NC(=O)[C@H](Cc2c[nH]c4ccccc24)NC(=O)[C@H](CCCCN)NC(=O)[C@H](Cc2c[nH]cn2)NC(=O)[C@H]([C@@H](C)O)NC(=O)[C@H](CCCNC(=N)N)NC(=O)[C@H](CO)NC3=O)NC(=O)[C@H](CCCCN)NC(=O)[C@H](CC(=O)O)NC(=O)[C@H](CC(N)=O)NC(=O)[C@H](CC(=O)O)NC(=O)[C@@H]2CCCN2C1=O (H-DCLGFMRKCIPDNDKCCRPNLVCSRTHKWCWYVF-NH2; disulfide 2-17, 9-23, 16-30) | > 5 µM | > 4.9 µM |
| CC[C@H](C)[C@@H]1NC(=O)[C@@H]2CSSC[C@@H]3NC(=O)[C@H](C(C)C)NC(=O)[C@H](CC(C)C)NC(=O)[C@H](CC(N)=O)NC(=O)[C@@H]4CCCN4C(=O)[C@H](CCCNC(=N)N)NC(=O)[C@H](CSSC[C@H](NC(=O)[C@@H](N)CC(=O)O)C(=O)N[C@@H](CC(C)C)C(=O)NCC(=O)N[C@@H](Cc4ccccc4)C(=O)N[C@@H](CCSC)C(=O)N[C@@H](CCCNC(=N)N)C(=O)N[C@@H](CCCNC(=N)N)C(=O)N2)NC(=O)[C@H](CSSC[C@@H](C(=O)N[C@@H](CCCCN)C(=O)N[C@@H](Cc2ccc(O)cc2)C(=O)N[C@H](C(=O)N[C@@H](Cc2ccccc2)C(N)=O)C(C)C)NC(=O)[C@H](Cc2c[nH]c4ccccc24)NC(=O)[C@H](CCCCN)NC(=O)[C@H](Cc2cnc[nH]2)NC(=O)[C@H]([C@@H](C)O)NC(=O)[C@H](CCCNC(=N)N)NC(=O)[C@H](CO)NC3=O)NC(=O)[C@H](CCCCN)NC(=O)[C@H](CC(=O)O)NC(=O)[C@H](CC(N)=O)NC(=O)[C@H](CC(=O)O)NC(=O)[C@@H]2CCCN2C1=O (H-DCLGFMRRCIPDNDKCCRPNLVCSRTHKWCKYVF-NH2; disulfide 2-17, 9-23, 16-30) | > 5 µM | 0.13 µM |
| CC[C@H](C)[C@@H]1NC(=O)[C@@H]2CSSC[C@@H]3NC(=O)[C@H](C(C)C)NC(=O)[C@H](CC(C)C)NC(=O)[C@H](CC(N)=O)NC(=O)[C@@H]4CCCN4C(=O)[C@H](CCCNC(=N)N)NC(=O)[C@H](CSSC[C@H](NC(=O)[C@@H](N)CC(=O)O)C(=O)N[C@@H](CC(C)C)C(=O)NCC(=O)N[C@@H](Cc4ccccc4)C(=O)N[C@@H](CCSC)C(=O)N[C@@H](CCCNC(=N)N)C(=O)N[C@@H](CCCCN)C(=O)N2)NC(=O)[C@H](CSSC[C@@H](C(=O)N[C@@H](CCCCN)C(=O)N[C@@H](Cc2ccc(O)cc2)C(=O)N[C@H](C(=O)N[C@@H](Cc2ccccc2)C(N)=O)C(C)C)NC(=O)[C@H](Cc2c[nH]c4ccccc24)NC(=O)[C@H](CCCCN)NC(=O)[C@H](Cc2cnc[nH]2)NC(=O)[C@H](CCCNC(=N)N)NC(=O)[C@H](CCCNC(=N)N)NC(=O)[C@H](CO)NC3=O)NC(=O)[C@H](CCCCN)NC(=O)[C@H](CC(=O)O)NC(=O)[C@H](CC(N)=O)NC(=O)[C@H](CC(=O)O)NC(=O)[C@@H]2CCCN2C1=O (H-DCLGFMRKCIPDNDKCCRPNLVCSRRHKWCKYVF-NH2; disulfide 2-17, 9-23, 16-30) | 3.5 µM | 0.04 µM |
| CC[C@H](C)[C@@H]1NC(=O)[C@@H]2CSSC[C@@H]3NC(=O)[C@H](C(C)C)NC(=O)[C@H](CC(C)C)NC(=O)[C@H](CC(N)=O)NC(=O)[C@@H]4CCCN4C(=O)[C@H](CCCNC(=N)N)NC(=O)[C@H](CSSC[C@H](NC(=O)[C@@H](N)CC(=O)O)C(=O)N[C@@H](CC(C)C)C(=O)NCC(=O)N[C@@H](Cc4ccccc4)C(=O)N[C@@H](CCSC)C(=O)N[C@@H](CCCNC(=N)N)C(=O)N[C@@H](CCCCN)C(=O)N2)NC(=O)[C@H](CSSC[C@@H](C(=O)N[C@@H](CCCCN)C(=O)N[C@@H](Cc2ccc(O)cc2)C(=O)N[C@H](C(=O)N[C@@H](Cc2ccccc2)C(N)=O)C(C)C)NC(=O)[C@H](Cc2c[nH]c4ccccc24)NC(=O)[C@H](CCCCN)NC(=O)[C@H](Cc2cnc[nH]2)NC(=O)[C@H]([C@@H](C)O)NC(=O)[C@H](CCCNC(=N)N)NC(=O)[C@H](CO)NC3=O)NC(=O)[C@H](CCCCN)NC(=O)[C@H](CC(=O)O)NC(=O)[C@H](CC(N)=O)NC(=O)[C@H](CC(=O)O)NC(=O)[C@H](Cc2c[nH]c3ccccc23)NC1=O (H-DCLGFMRKCIWDNDKCCRPNLVCSRTHKWCKYVF-NH2; disulfide 2-17, 9-23, 16-30) | > 5 µM | 0.08 µM |
| CC[C@H](C)[C@@H]1NC(=O)[C@@H]2CSSC[C@@H]3NC(=O)[C@H](C(C)C)NC(=O)[C@H](CC(C)C)NC(=O)[C@H](CC(N)=O)NC(=O)[C@@H]4CCCN4C(=O)[C@H](CCCNC(=N)N)NC(=O)[C@H](CSSC[C@H](NC(=O)[C@@H](N)CC(=O)O)C(=O)N[C@@H](CC(C)C)C(=O)NCC(=O)N[C@@H](Cc4ccccc4)C(=O)N[C@@H](CCSC)C(=O)N[C@@H](CCCNC(=N)N)C(=O)N[C@@H](CCCCN)C(=O)N2)NC(=O)[C@H](CSSC[C@@H](C(=O)N[C@@H](CCCCN)C(=O)N[C@@H](Cc2ccc(O)cc2)C(=O)N[C@H](C(=O)N[C@@H](Cc2ccccc2)C(N)=O)C(C)C)NC(=O)[C@H](Cc2c[nH]c4ccccc24)NC(=O)[C@H](CCCCN)NC(=O)[C@H](Cc2c[nH]cn2)NC(=O)[C@H]([C@@H](C)O)NC(=O)[C@H](CCC(=O)O)NC(=O)[C@H](CO)NC3=O)NC(=O)[C@H](CCCCN)NC(=O)[C@H](CC(=O)O)NC(=O)[C@H](CC(N)=O)NC(=O)[C@H](CC(=O)O)NC(=O)[C@@H]2CCCN2C1=O (H-DCLGFMRKCIPDNDKCCRPNLVCSETHKWCKYVF-NH2; disulfide 2-17, 9-23, 16-30) | > 5 µM | 0.72 µM |
| CC[C@H](C)[C@@H]1NC(=O)[C@@H]2CSSC[C@@H]3NC(=O)[C@H](C(C)C)NC(=O)[C@H](CC(C)C)NC(=O)[C@H](CC(N)=O)NC(=O)[C@@H]4CCCN4C(=O)[C@H](CCCNC(=N)N)NC(=O)[C@H](CSSC[C@H](NC(=O)[C@@H](N)CC(=O)O)C(=O)N[C@@H](CC(C)C)C(=O)NCC(=O)N[C@@H](Cc4ccccc4)C(=O)N[C@@H](CCCNC(=N)N)C(=O)N[C@@H](CCCNC(=N)N)C(=O)N[C@@H](CCCCN)C(=O)N2)NC(=O)[C@H](CSSC[C@@H](C(=O)N[C@@H](CCCCN)C(=O)N[C@@H](Cc2ccc(O)cc2)C(=O)N[C@H](C(=O)N[C@@H](Cc2ccccc2)C(N)=O)C(C)C)NC(=O)[C@H](Cc2c[nH]c4ccccc24)NC(=O)[C@H](CCCCN)NC(=O)[C@H](Cc2cnc[nH]2)NC(=O)[C@H]([C@@H](C)O)NC(=O)[C@H](CCCNC(=N)N)NC(=O)[C@H](CO)NC3=O)NC(=O)[C@H](CCCCN)NC(=O)[C@H](CC(=O)O)NC(=O)[C@H](CC(N)=O)NC(=O)[C@H](CC(=O)O)NC(=O)[C@@H]2CCCN2C1=O (H-DCLGFRRKCIPDNDKCCRPNLVCSRTHKWCKYVF-NH2; disulfide 2-17, 9-23, 16-30) | > 5 µM | > 4.9 µM |
| CC[C@@H](C)[C@H]1NC(=O)[C@H]2CSSC[C@@H]3NC(=O)[C@@H](C(C)C)NC(=O)[C@H](CC(C)C)NC(=O)[C@H](CC(N)=O)NC(=O)[C@@H]4CCCN4C(=O)[C@H](CCCNC(=N)N)NC(=O)[C@H](CSSC[C@@H](NC(=O)[C@@H](N)CC(=O)O)C(=O)N[C@H](C)C(=O)NCC(=O)N[C@@H](Cc4ccccc4)C(=O)N[C@H](CCSC)C(=O)N[C@@H](CCCNC(=N)N)C(=O)N[C@@H](CCCCN)C(=O)N2)NC(=O)[C@@H](CSSC[C@@H](C(=O)N[C@@H](CCCCN)C(=O)N[C@@H](Cc2ccc(O)cc2)C(=O)N[C@H](C(=O)N[C@@H](Cc2ccccc2)C(N)=O)C(C)C)NC(=O)[C@@H](Cc2c[nH]c4ccccc24)NC(=O)[C@H](CCCCN)NC(=O)[C@H](Cc2cnc[nH]2)NC(=O)[C@@H]([C@H](C)O)NC(=O)[C@@H](CCCNC(=N)N)NC(=O)[C@H](CO)NC3=O)NC(=O)[C@@H](CCCCN)NC(=O)[C@H](CC(=O)O)NC(=O)[C@@H](CC(N)=O)NC(=O)[C@H](CC(=O)O)NC(=O)[C@@H]2CCCN2C1=O | > 5 µM | 0.43 µM |
| CC[C@H](C)[C@@H]1NC(=O)[C@@H]2CSSC[C@@H]3NC(=O)[C@H](C(C)C)NC(=O)[C@H](CC(C)C)NC(=O)[C@H](CC(N)=O)NC(=O)[C@@H]4CCCN4C(=O)[C@H](CCCNC(=N)N)NC(=O)[C@H](CSSC[C@H](NC(=O)[C@@H](N)CC(=O)O)C(=O)N[C@@H](CC(C)C)C(=O)NCC(=O)N[C@@H](Cc4ccccc4)C(=O)N[C@@H](CCSC)C(=O)N[C@@H](CCCNC(=N)N)C(=O)N[C@@H](CCCCN)C(=O)N2)NC(=O)[C@H](CSSC[C@@H](C(=O)N[C@@H](CCCCN)C(=O)N[C@@H](Cc2ccc(O)cc2)C(=O)N[C@H](C(=O)N[C@@H](Cc2ccccc2)C(N)=O)C(C)C)NC(=O)[C@H](Cc2c[nH]c4ccccc24)NC(=O)[C@H](CCCCN)NC(=O)[C@H](Cc2cnc[nH]2)NC(=O)[C@H](CCCCN)NC(=O)[C@H](CCCNC(=N)N)NC(=O)[C@H](CO)NC3=O)NC(=O)[C@H](CCCCN)NC(=O)[C@H](CC(=O)O)NC(=O)[C@H](CC(N)=O)NC(=O)[C@H](CC(=O)O)NC(=O)[C@@H]2CCCN2C1=O (H-DCLGFMRKCIPDNDKCCRPNLVCSRKHKWCKYVF-NH2; disulfide 2-17, 9-23, 16-30) | > 5 µM | 0.04 µM |
